Results taken from publication PMC6923798 (Bioorganic chemistry, 2018).
Read-outs that look alike come from different tables or passages of the source.

Legend:
SR cell line = assay: NCI in vitro one dose anticancer assay; format: cell-based; conditions: Homo sapiens, 48 h, read-out: % growth inhibition
How it was run: (§1)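 NCI protocol. Test compound added once at 10−5 M to ~60 human tumour lines from nine subpanels. Incubated 48 h at 37 °C, 5% CO2, 95% air, 100% relative humidity. Endpoint by sulforhodamine B protein staining with spectrophotometric absorbance. Growth of treated cells reported as percent of untreated cells.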

c-Src = c-Src (Homo sapiens, UniProt P12931); assay: Src kinase assay; format: biochemical
c-Src, sequence (P12931 whole entry): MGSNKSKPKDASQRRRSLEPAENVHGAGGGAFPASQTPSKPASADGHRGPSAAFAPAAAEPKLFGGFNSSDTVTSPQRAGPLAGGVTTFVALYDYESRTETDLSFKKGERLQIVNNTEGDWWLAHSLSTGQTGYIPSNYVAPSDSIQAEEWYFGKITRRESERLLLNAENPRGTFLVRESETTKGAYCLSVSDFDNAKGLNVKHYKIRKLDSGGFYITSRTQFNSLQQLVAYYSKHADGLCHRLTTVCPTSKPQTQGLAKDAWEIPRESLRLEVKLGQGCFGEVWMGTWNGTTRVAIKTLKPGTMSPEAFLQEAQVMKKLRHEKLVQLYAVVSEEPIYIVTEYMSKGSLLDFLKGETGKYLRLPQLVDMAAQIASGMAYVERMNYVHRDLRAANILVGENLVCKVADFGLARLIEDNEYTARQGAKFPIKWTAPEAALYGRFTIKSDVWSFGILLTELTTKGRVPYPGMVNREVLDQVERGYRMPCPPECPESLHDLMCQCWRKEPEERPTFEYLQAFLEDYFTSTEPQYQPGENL

EGFR = EGFR (Homo sapiens, UniProt P00533); assay: EGFR kinase assay; format: biochemical
EGFR, sequence (P00533 25-1210): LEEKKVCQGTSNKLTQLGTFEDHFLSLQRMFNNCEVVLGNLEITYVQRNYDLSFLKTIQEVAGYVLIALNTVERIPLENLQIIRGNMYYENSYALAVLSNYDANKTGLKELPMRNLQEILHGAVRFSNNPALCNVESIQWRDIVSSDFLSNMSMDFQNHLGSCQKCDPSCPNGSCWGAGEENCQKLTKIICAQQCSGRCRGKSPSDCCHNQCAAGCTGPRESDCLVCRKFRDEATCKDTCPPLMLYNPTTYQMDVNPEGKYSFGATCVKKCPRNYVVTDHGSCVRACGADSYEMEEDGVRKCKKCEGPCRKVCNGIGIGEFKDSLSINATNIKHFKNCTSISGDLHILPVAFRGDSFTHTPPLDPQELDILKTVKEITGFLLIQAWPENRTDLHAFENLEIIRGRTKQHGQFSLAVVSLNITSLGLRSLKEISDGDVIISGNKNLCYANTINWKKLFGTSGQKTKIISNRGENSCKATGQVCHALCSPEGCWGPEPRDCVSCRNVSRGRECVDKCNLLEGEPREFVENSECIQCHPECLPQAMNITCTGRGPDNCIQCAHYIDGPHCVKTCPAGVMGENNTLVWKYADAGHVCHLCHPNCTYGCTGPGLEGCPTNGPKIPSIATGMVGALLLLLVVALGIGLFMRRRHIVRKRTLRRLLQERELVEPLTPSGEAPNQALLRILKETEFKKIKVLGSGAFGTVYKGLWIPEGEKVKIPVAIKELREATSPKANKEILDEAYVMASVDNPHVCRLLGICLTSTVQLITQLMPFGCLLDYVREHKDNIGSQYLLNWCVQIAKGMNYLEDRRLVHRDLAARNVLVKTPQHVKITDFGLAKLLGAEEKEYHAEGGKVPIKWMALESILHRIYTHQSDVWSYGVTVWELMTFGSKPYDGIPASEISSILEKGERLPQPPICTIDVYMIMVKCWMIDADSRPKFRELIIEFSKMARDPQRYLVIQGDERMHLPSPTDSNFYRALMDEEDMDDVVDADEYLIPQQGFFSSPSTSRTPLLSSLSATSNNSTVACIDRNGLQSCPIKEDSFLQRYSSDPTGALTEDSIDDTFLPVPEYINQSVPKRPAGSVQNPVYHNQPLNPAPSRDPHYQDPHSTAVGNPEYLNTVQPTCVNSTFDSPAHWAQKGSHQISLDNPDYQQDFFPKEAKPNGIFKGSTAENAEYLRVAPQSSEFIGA

K-562 = assay: MTT anti-proliferative assay; format: cell-based, human; conditions: read-out: IC50 ± SD, K-562
KG-1a = assay: MTT anti-proliferative assay; format: cell-based, human; conditions: read-out: IC50 ± SD, KG-1a
RPMI-8226 cell line = assay: NCI in vitro one dose anticancer assay; format: cell-based; conditions: Homo sapiens, RPMI-8226, 48 h, read-out: % growth inhibition
How it was run: as §1

Jurkat = assay: MTT anti-proliferative assay; format: cell-based, human; conditions: read-out: IC50 ± SD, Jurkat
IL-6 = IL-6 ELISA in K-562 cells; format: cell-based, human; conditions: Homo sapiens, K562, 24 h, read-out: IL-6 protein levels (% of control)
How it was run: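 K-562 cells exposed 24 h to vehicle (DMSO), test compound at 10 μM or dexamethasone (positive control). IL-6 secreted into cell-free supernatant quantified by human IL-6 ELISA kit. Expressed as % of vehicle control, mean ± SD of three independent experiments, each in triplicate. Time course: in 12-well plates, medium changed when compound (10 μM) added, and media sampled at 0, 1, 4, 8, 12, 24, 48 h.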

STAT3 = STAT3 activation assay; format: cell-based, human; conditions: K-562 cells, 10 μM, 24 h, nuclear extracts
How it was run: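 K562 cells seeded overnight in 10 cm plates, then given vehicle, test compound (10 μM) or WP1066 (positive control) for 24 h. Nuclear fractions extracted by kit. STAT3 activation measured in nuclear extracts by TransAM STAT3 ELISA per manufacturer. Mean ± SD of three independent experiments, each in triplicate.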

K-562 cell line = assay: NCI in vitro one dose anticancer assay; format: cell-based; conditions: Homo sapiens, K562, 48 h, read-out: % growth inhibition
How it was run: as §1

[1] = tested on: full NCI panel of 60 cell lines; assay: NCI in vitro one dose anticancer assay; format: cell-based, human; conditions: 48 h; for inhibition at 10 µM: Homo sapiens, 60 cell, read-out: Mean growth inhibition %
How it was run: as §1

MOLT-4 cell line = assay: NCI in vitro one dose anticancer assay; format: cell-based; conditions: Homo sapiens, MOLT-4, 48 h, read-out: % growth inhibition
How it was run: as §1

Row | IC50 (c-Src) [µM] | IC50 (EGFR) [µM] | IC50 (K-562; Homo sapiens, K562, 24 h) [µM] | IC50 (Jurkat; Homo sapiens, Jurkat, 24 h) [µM] | IC50 (c-Src; read-out: Src (IC50 μM), PGT substrate, ATP 50 μM) [µM] | IC50 (EGFR; read-out: EGFR (IC50 μM), PGT substrate, ATP 50 μM) [µM] | IC50 (K-562; MTT, 24 h treatment) [µM] | IC50 (Jurkat; MTT, 24 h treatment) [µM] | Structure (SMILES) | inhibition at 10 µM (SR cell line) [%] | IC50 (KG-1a; Homo sapiens, KG-1a, 24 h) [µM] | inhibition at 10 µM (RPMI-8226 cell line) [%] | activity at 10 µM (IL-6) [%] | inhibition of STAT3 activation (STAT3) | inhibition at 10 µM (K-562 cell line) [%] | inhibition at 10 µM [1] [%] | inhibition at 10 µM (MOLT-4 cell line) [%] | IC50 (KG-1a; MTT, 24 h treatment) [µM] | Mean growth inhibition % ([1]; 10 μM, SRB, mean over NCI 60 cell line panel) [%]
1 | 15.3 ± 1.25 | 12.3 ± 0.8 | 15.1 ± 0.25 | 25.1 ± 0.45 |  |  |  |  | COc1ccc(-c2nnc(SCC(=O)Nc3ccc(C(=O)C=Cc4cc(OC)c(OC)c(OC)c4)cc3)o2)cc1OC [Compound 8s, 2-((5-(3,4-Dimethoxyphenyl)-1,3,4-oxadiazol-2-yl)thio)-N-(4-(3-(3,4,5-trimethoxyphenyl)acryloyl)phenyl)acetamide] | 32.9 to 160 | 32.1 ± 0.64 | 31.3 to 144 | 30 to 75 | moderate activities | 35.8 to 152 |  |  |  | 
2 | 35.1 ± 3.26 | 20.5 ± 1.35 | 62.1 ± 3.07 | 69.17 ± 0.15 |  |  |  |  | COc1cc(C=CC(=O)c2ccc(NC(=O)CSc3nnc(-c4cc(OC)c(OC)c(OC)c4)o3)cc2)cc(OC)c1OC [Compound 8x, 2-((5-(3,4,5-Trimethoxyphenyl)-1,3,4-oxadiazol-2-yl)thio)-N-(4-(3-(3,4,5-trimethoxyphenyl)acryloyl)phenyl)acetamide] | 32.9 to 160 | 71.5 ± 1.18 | 31.3 to 144 | 30 to 75 | moderate activities |  |  |  |  | 
3 | 13.7 ± 0.89 | 13.3 ± 0.65 | 16.1 ± 1.08 | 17.2 ± 0.79 |  |  |  |  | COc1ccc(-c2nnc(SCC(=O)Nc3ccc(C(=O)C=Cc4ccc(Cl)cc4)cc3)o2)cc1OC [Compound 8p, N-(4-(3-(4-chlorophenyl)acryloyl)phenyl)-2-((5-(3,4-dimethoxyphenyl)-1,3,4-oxadiazol-2-yl)thio)acetamide] | 32.9 to 160 | 22.5 ± 1.07 | 31.3 to 144 | 30 to 75 | moderate activities |  | 28.2 | 31.9 to 108 |  | 
4 |  |  |  |  | 4.5 ± 1.2 | 1.23 ± 0.25 | 7.21 ± 0.35 | 8.47 ± 1.03 | O=C(CSc1nnc(-c2ccccc2)o1)Nc1ccc(C(=O)C=Cc2ccccc2)cc1 [Compound 8a, N-(4-(3-Phenyl)acryloyl)phenyl-2-((5-phenyl-1,3,4-oxadiazol-2-yl)thio)-acetamide] |  |  |  |  | most effective |  |  |  | 8.85 ± 0.22 | 37.77

The next lines start with the molecule.

Row | Structure (SMILES) | IC50 (c-Src) [µM] | IC50 (EGFR) [µM] | IC50 (K-562; Homo sapiens, K562, 24 h) [µM] | IC50 (Jurkat; Homo sapiens, Jurkat, 24 h) [µM] | IC50 (c-Src; read-out: Src (IC50 μM), PGT substrate, ATP 50 μM) [µM] | IC50 (EGFR; read-out: EGFR (IC50 μM), PGT substrate, ATP 50 μM) [µM] | IC50 (K-562; MTT, 24 h treatment) [µM] | IC50 (Jurkat; MTT, 24 h treatment) [µM] | inhibition at 10 µM (SR cell line) [%] | IC50 (KG-1a; Homo sapiens, KG-1a, 24 h) [µM] | inhibition at 10 µM (RPMI-8226 cell line) [%] | activity at 10 µM (IL-6) [%] | inhibition of STAT3 activation (STAT3) | inhibition at 10 µM (K-562 cell line) [%] | inhibition at 10 µM [1] [%] | inhibition at 10 µM (MOLT-4 cell line) [%] | IC50 (KG-1a; MTT, 24 h treatment) [µM] | Mean growth inhibition % ([1]; 10 μM, SRB, mean over NCI 60 cell line panel) [%]
5 | O=C(CSc1nnc(-c2ccc(Cl)cc2)o1)Nc1ccc(C(=O)C=Cc2ccccc2)cc1 [Compound 8e, 2-((5-(4-Chlorophenyl)-1,3,4-oxadiazol-2-yl)thio)-N-(4-cinnamoylphenyl)acetamide] | 74.4 ± 3.6 | 59.4 ± 5.63 | 93.3 ± 5.21 | > 100 |  |  |  |  | 32.9 to 160 | > 100 | 31.3 to 144 | 82 to 98 |  |  |  |  |  | 
6 | COc1ccc(-c2nnc(SCC(=O)Nc3ccc(C(=O)C=Cc4cc(OC)c(OC)c(OC)c4)cc3)o2)cc1 [Compound 8n, 2-(5-(4-Methoxyphenyl)-1,3,4-oxadiazol-2-ylthio)-N-(4-(3-(3,4,5-tri-methoxyphenyl)acryloyl)phenyl)acetamide] | 6.24 ± 0.86 | 2.35 ± 0.95 | 10.2 ± 0.94 | 13.15 ± 0.08 |  |  |  |  | 32.9 to 160 | 16 ± 0.96 |  | 20 to 23 | most effective | 35.8 to 152 | 27.3 |  |  | 
